Common to all, as to format: ADME
Data set [1] has as its target T1, UDP-glucuronosyltransferase 2B7 (Homo sapiens, UniProt P16662).
T1 sequence (P16662 whole entry): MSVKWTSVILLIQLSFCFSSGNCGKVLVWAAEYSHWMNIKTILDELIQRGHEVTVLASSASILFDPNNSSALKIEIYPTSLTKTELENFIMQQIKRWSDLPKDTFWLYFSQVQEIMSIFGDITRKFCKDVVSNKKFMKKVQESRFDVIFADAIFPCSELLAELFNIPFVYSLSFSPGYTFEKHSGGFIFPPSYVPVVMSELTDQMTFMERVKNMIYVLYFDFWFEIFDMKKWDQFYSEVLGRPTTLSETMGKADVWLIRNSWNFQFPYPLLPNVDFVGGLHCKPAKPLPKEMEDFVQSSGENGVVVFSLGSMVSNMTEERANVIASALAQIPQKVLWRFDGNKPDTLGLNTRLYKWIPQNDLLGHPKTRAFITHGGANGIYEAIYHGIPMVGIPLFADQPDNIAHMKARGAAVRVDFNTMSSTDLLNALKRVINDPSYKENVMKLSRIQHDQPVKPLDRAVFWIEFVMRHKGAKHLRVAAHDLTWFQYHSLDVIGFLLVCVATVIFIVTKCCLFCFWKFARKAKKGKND
Description: Drug metabolism assessed as recombinant human C-terminal His-tagged UGT2B7-mediated 17-epiestriol-17-glucuronide formation at 4 mg after 5 hrs by NMR spectroscopic analysis in presence of UDPGA. Conditions: recombinant enzyme. A digest of the protocol: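 Preparative biosynthesis: 4 mg 17-epiestriol with fresh UGT2B7-enriched insect-cell homogenate (about 500 mg total protein) in 25 ml. Contained 50 mM phosphate pH 7.4, 10 mM MgCl₂, 50 mM UDPGA and 10% DMSO. Glucuronides fractionated by HPLC with 0.1% HCOOH eluent and 280 nm UV, then concentrated and lyophilized for NMR.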

Data set [2] concerns the target T1, UDP-glucuronosyltransferase 2B7. Put plainly: Drug metabolism assessed as recombinant human C-terminal His-tagged UGT2B7-mediated 16-epiestriol-16-glucuronide formation at 5 mg after 5 hrs by NMR spectroscopic analysis in presence of UDPGA.
The target of data set [3] is T2, UDP-glucuronosyltransferase 1A10 (Homo sapiens, UniProt Q9HAW8).
T2 sequence (Q9HAW8 whole entry): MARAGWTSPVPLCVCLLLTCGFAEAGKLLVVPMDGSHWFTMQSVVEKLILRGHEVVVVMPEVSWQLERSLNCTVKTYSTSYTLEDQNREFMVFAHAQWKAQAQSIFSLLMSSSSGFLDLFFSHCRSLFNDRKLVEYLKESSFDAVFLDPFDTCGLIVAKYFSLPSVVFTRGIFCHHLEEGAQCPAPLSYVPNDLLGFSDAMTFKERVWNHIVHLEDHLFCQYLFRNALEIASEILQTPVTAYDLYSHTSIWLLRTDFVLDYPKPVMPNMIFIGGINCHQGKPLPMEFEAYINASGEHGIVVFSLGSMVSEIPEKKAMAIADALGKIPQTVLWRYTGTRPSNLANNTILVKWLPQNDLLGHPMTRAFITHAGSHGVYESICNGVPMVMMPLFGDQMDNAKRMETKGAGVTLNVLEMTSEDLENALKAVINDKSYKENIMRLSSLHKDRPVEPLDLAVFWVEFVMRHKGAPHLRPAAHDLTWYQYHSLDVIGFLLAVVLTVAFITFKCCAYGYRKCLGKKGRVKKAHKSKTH
Description: Drug metabolism assessed as recombinant human C-terminal His-tagged UGT1A10-mediated 16-epiestriol-3-glucuronide formation after 15 to 60 mins by Michaelis-Menten equation analysis in presence of UDPGA. As to conditions: recombinant enzyme. In outline: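 For kinetics, the aglycone ranged from 0.2 to 300 μM in DMSO (10% final) with 5 mM UDPGA, 10 mM MgCl₂ and 50 mM phosphate pH 7.4. Enzyme was UGT-enriched insect cell membranes. Incubation was 15–60 min at 37°C, in triplicate, keeping substrate consumption ≤10%. Products were measured by HPLC and fitted to Michaelis-Menten. Rates were normalized to expression level.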

Data set [4] has as its target UDP-glucuronosyltransferase 1A7 (Homo sapiens, UniProt Q9HAW7). Description: Drug metabolism assessed as recombinant human C-terminal His-tagged UGT1A7-mediated 16-epiestriol-3-glucuronide formation after 15 to 60 mins by Michaelis-Menten equation analysis in presence of UDPGA. Conditions: recombinant enzyme.
The target of data set [5] is T3, UDP-glucuronosyltransferase 2B17 (Homo sapiens, UniProt O75795).
T3 sequence (O75795 whole entry): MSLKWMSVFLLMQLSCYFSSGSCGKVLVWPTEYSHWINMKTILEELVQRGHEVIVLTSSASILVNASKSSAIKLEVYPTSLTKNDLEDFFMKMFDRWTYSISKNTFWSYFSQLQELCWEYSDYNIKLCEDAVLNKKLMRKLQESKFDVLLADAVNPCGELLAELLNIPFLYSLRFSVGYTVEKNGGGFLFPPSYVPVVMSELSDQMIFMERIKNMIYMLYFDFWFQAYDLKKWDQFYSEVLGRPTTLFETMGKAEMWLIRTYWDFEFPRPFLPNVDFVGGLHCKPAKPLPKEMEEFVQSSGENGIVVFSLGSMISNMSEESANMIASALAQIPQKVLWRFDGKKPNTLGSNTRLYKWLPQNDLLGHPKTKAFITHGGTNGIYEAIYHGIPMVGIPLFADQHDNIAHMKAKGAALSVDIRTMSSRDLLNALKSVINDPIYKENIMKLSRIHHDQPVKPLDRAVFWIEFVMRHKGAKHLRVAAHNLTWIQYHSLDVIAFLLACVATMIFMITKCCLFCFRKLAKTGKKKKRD
Description: Drug metabolism assessed as recombinant human C-terminal His-tagged UGT2B17-mediated 16-epiestriol-16-glucuronide formation after 15 to 60 mins by Michaelis-Menten equation analysis in presence of UDPGA. As to conditions: recombinant enzyme.

Data set [6] can be described thus: Drug metabolism in human intestine microsomes assessed as estriol-16-glucuronide formation after 15 to 60 mins by Michaelis-Menten equation analysis in presence of UDPGA. A digest of the protocol: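 Pooled human intestine microsomes (6 donors), 0.5 or 10 µg, with alamethicin at 5% of total protein. Incubated with 50 mM phosphate pH 7.4, 10 mM MgCl₂, 5 mM UDPGA and 10% DMSO for 15–60 min at 37°C. Each glucuronide regioisomer quantified by HPLC, in triplicate, with substrate consumption at or below 10%.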

Data set [7] deals with UDP-glucuronosyltransferase 1A10 (Homo sapiens, UniProt Q9HAW8, F93G). Description: Drug metabolism assessed as human UGT1A10 F93G mutant-mediated 13-epiestradiol-3-glucuronide formation at 200 uM after 15 to 60 mins by HPLC analysis in presence of UDPGA. A digest of the protocol:
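Screening at a single substrate concentration of 200 μM, in triplicate. The reaction used 5 or 50 µg of UGT-enriched insect cell membranes in 50 mM phosphate pH 7.4 with 10 mM MgCl₂ and 5 mM UDPGA, 10% final DMSO. Incubation was 15–60 min at 37°C. Perchloric acid stopped the reaction and supernatants were analysed by HPLC. Controls lacked UDPGA. Rates were normalized to relative UGT expression level.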

Consider four compounds from ChEMBL document CHEMBL3525985, “Regiospecificity and stereospecificity of human UDP-glucuronosyltransferases in the glucuronidation of estriol, 16-epiestriol, 17-epiestriol, and 13-epiestradiol” (Drug Metab Dispos, 2013).

As usually defined, the Km is the substrate concentration at which the rate is half of its maximum. By Vmax is commonly meant the top rate of the reaction or transport when substrate is in excess.

Chain of UDP-glucuronosyltransferase 1A7 (Q9HAW7 whole entry): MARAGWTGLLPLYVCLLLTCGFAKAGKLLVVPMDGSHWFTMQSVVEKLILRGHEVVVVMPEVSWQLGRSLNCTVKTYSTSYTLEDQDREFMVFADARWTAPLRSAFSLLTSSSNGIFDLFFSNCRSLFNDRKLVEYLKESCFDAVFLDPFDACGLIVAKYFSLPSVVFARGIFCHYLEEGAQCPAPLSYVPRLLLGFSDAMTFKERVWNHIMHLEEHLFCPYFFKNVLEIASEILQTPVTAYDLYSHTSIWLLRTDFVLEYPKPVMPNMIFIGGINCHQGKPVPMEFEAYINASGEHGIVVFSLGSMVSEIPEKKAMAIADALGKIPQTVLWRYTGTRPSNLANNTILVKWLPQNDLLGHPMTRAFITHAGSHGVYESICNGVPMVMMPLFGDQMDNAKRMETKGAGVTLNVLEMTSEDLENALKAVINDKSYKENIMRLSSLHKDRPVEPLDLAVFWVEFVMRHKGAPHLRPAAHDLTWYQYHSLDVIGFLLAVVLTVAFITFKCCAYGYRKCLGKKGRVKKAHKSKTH
Chain of UDP-glucuronosyltransferase 1A10 (Homo sapiens, UniProt Q9HAW8, F93G) (Q9HAW8 26-530 F93G limits assumed): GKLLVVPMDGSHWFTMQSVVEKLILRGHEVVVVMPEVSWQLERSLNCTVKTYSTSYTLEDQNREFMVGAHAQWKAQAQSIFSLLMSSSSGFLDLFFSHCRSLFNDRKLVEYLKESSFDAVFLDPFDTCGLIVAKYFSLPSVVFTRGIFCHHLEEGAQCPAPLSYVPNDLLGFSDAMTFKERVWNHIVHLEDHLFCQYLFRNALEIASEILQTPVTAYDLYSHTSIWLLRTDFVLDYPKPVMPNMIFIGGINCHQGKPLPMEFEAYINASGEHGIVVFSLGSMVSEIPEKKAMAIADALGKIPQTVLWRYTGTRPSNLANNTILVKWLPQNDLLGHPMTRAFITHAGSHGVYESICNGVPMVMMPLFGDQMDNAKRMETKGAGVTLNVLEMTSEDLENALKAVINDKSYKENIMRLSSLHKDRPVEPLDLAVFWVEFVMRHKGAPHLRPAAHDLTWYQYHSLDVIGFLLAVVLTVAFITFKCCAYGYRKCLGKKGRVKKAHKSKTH

As for `C[C@]12CC[C@@H]3c4ccc(O)cc4CC[C@H]3[C@@H]1C[C@@H](O)[C@H]2O`, the Drug metabolism result in data set [1] was “metabolite_detected”.
On to `C[C@]12CC[C@@H]3c4ccc(O)cc4CC[C@H]3[C@@H]1C[C@H](O)[C@@H]2O` [EPIESTRIOL], for which the Drug metabolism result is recorded as “metabolite_detected” in data set [2], 3500 pmol/min/mg in data set [3], 0.5 pmol/min/mg in data set [4] and 5 pmol/min/mg in data set [5].
`C[C@]12CC[C@@H]3c4ccc(O)cc4CC[C@H]3[C@@H]1C[C@@H](O)[C@@H]2O` [ESTRIOL]: in data set [6], the Km came out at 5.1 µM and the Vmax was 953 pmol/min/mg.
In the case of `C[C@@]12CC[C@@H]3c4ccc(O)cc4CC[C@H]3[C@@H]1CC[C@@H]2O`, the Drug metabolism result in data set [7] is listed as “metabolite_detected”.
